According to ChEMBL document CHEMBL3272127, “Synthesis and kinetic evaluation of S- and N-substituted cysteinylglycines as inhibitors of glyoxalase I” (J Med Chem, 1977):
Calls of active or inactive are those of the source. No cut-off for these calls is given here. Square brackets hold non-standard residues; d marks the D form. Peptide text beside a SMILES is read from it. * marks the point of attachment. Bn = c1ccc(C*)cc1; GABA = NCCCC(=O)O; βAla = NCCC(=O)O

Experiments:
[1] = Binding affinity to yeast glyoxalase 1 assessed as inhibition of product formation by double reciprocal plot method; parameters: species or system Saccharomyces cerevisiae
Method in brief: (§1)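 Yeast glyoxalase I, diluted to 20 µg/ml in 30% glycerin with 0.1% BSA. Assays ran at 30 °C in 0.05 M phosphate buffer, pH 6.6. Methylglyoxal, reduced glutathione, inhibitor and buffer were preincubated 3 min to form the hemimercaptal, then enzyme was added. Product formation was followed at 240 nm.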

[2] = system: Saccharomyces cerevisiae; test: Competitive inhibition of yeast glyoxalase 1 assessed as inhibition of product formation by double reciprocal plot method; method in brief: as §1
[3] = system: Saccharomyces cerevisiae; test: Activity of yeast glyoxalase 1; method in brief: as §1
[4] = species on record: Mus musculus; test: Activity of mouse liver glyoxalase
[5] = Ratio of Km for yeast glyoxalase 1 to Km for mouse liver glyoxalase
[6] = Noncompetitive inhibition of yeast glyoxalase 1 assessed as inhibition of product formation by double reciprocal plot method; parameters: species or system Saccharomyces cerevisiae; method in brief: as §1
[7] = system: Saccharomyces cerevisiae; test: Binding affinity to active site of yeast glyoxalase 1 using hemimercaptal as substrate at 0.005 to 0.015 mM in presence of free glutathione
[8] = system: Saccharomyces cerevisiae; test: Synergistic binding affinity to active site of yeast glyoxalase 1 using hemimercaptal as substrate at 0.1 to 0.3 mM in presence of free glutathione
Method in brief: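 Yonetani–Thorell analysis with yeast glyoxalase I at 30 °C, pH 6.6 phosphate, read at 240 nm. Reciprocal velocity was plotted against inhibitor concentration at fixed hemimercaptal substrate and fixed free glutathione levels of 0.1, 2.0 or 5.0 mM.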

Ki ([6]; read-out: Ki) | SMILES | further results
– | CC(=O)C(O)SC[C@H](NC(=O)CC[C@H](N)C(=O)O)C(=O)NCC(=O)O (stereo partly drawn) | Kd [1]: 3.1 mM; inhibition [2]: Active; Km [3]: 500 µM; Km [4]: 57 µM; Ratio [5]: 10
4.1 mM | NCCCC(=O)N[C@@H](CSCc1ccccc1)C(=O)NCC(=O)O (H-[GABA]-Cys(Bn)-Gly-OH) | –
3 mM | O=C(O)CCCC(=O)N[C@@H](CSCc1ccccc1)C(=O)NCC(=O)O | –
– | N[C@@H](CCC(=O)N[C@@H](CSCc1ccc(Br)cc1)C(=O)NCC(=O)O)C(=O)O | inhibition [2]: Active; Activity [7]: Active
– | N[C@@H](CSCc1ccccc1)C(=O)NCC(=O)O | Ki [6]: Not Active
0.58 mM | N[C@@H](CSCc1ccc(Br)cc1)C(=O)NCC(=O)O | –
1.2 mM | NCCCC(=O)N[C@@H](CSCc1ccc(Br)cc1)C(=O)NCC(=O)O | –
0.4 mM | O=C(O)CCC(=O)N[C@@H](CSCc1ccc(Br)cc1)C(=O)NCC(=O)O | –
4.5 mM | O=C(O)CCC(=O)N[C@@H](CSCc1ccccc1)C(=O)NCC(=O)O | –
1.5 mM | NCCC(=O)N[C@@H](CSCc1ccc(Br)cc1)C(=O)NCC(=O)O | –
5.3 mM | NCCC(=O)N[C@@H](CSCc1ccccc1)C(=O)NCC(=O)O (H-[βAla]-Cys(Bn)-Gly-OH) | –
0.32 mM | O=C(O)CCCC(=O)N[C@@H](CSCc1ccc(Br)cc1)C(=O)NCC(=O)O | Activity [8]: Active
